Activity calls are given as the source filed them. The calls are words filed in the database; no cut-off is given here.
What was measured:
[1] = molecular target: T1, Monoglyceride lipase (Homo sapiens) (UniProt Q99685); assay: Inhibition of human recombinant MGL at 100 uM
T1 sequence (whole entry): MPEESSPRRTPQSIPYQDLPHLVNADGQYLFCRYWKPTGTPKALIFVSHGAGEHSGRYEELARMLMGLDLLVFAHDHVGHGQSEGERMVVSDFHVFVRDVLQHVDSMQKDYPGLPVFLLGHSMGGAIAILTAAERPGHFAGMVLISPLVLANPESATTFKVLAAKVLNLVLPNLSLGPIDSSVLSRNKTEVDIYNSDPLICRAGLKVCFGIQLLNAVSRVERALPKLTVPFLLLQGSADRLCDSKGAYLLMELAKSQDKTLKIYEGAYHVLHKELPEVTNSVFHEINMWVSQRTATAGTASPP
Summary of the method: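 Human recombinant MGL as enzyme source with 2-AG as substrate. Single-concentration screen at 100 µM, expressed as percent inhibition. Mean of two independent experiments, each performed in duplicate.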

[2] = molecular target: T2, Fatty-acid amide hydrolase 1 (Rattus norvegicus, UniProt P97612); assay: Inhibition of Wistar rat brain FAAH assessed as [3H]arachidonoylethanolamide hydrolysis
T2 sequence (P97612 whole entry): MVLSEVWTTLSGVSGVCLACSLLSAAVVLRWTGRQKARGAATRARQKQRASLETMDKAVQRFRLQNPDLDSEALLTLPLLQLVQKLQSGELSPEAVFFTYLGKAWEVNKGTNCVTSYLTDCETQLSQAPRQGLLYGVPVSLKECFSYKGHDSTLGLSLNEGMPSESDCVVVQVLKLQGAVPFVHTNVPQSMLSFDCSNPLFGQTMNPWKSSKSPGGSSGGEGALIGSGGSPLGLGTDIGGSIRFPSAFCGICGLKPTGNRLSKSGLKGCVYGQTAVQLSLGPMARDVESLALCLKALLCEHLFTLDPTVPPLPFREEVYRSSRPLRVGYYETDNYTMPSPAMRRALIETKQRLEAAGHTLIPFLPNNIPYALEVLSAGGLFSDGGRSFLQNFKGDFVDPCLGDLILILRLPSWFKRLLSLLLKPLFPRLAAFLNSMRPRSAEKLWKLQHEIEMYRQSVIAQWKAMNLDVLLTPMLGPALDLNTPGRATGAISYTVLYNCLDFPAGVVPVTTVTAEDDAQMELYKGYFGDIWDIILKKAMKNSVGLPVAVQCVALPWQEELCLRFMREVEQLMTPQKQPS

Monoglyceride lipase = molecular target: T3, Monoglyceride lipase (Homo sapiens, UniProt Q99685); assay: Inhibition of human recombinant MGL
T3 sequence (Q99685 whole entry): T1 sequence (whole entry)

[3] = molecular target: T1, Monoglyceride lipase (Homo sapiens); assay: Inhibition of human recombinant MGL assessed as residual enzyme activity at 1 mM

Row | SMILES | inhibition [1] [%] | IC50 [2] [nM] | IC50 (Monoglyceride lipase) [µM] | Activity [3] [%] | Activity [1]
1 | OB(O)c1ccc(F)nc1 | 2 | 10000 |  |  | 
2 | OB(O)c1cccc(C(F)(F)F)c1 |  | 80 | 38 |  | 
3 | OB(O)c1cc2ccccc2s1 |  | 150 | 32 |  | 
4 | CCCCCCCCCc1ccc(B(O)O)cc1 |  | 9.1 | 7.9 |  | 
5 | OB(O)c1ccc(F)cc1 | 3 | 1500 |  |  | 
6 | OB(O)c1cccc(-c2ccccc2)c1 |  | 130 |  |  | 
7 | OB(O)c1ccc(-c2ccccc2)cc1 [BIPHENYLBORONIC ACID] |  | 21 |  |  | 
8 | N#Cc1ccc(B(O)O)cc1 | 36 | 290 |  |  | 
9 | CCOC(=O)c1cccc(B(O)O)c1 | 34 | 120 |  |  | 
10 | OB(O)c1ccccc1-c1ccccc1 | 2 | 110000 |  |  | 
11 | OB(O)c1ccc(C(F)(F)F)cc1 |  | 36 |  |  | 
12 | O=[N+]([O-])c1ccc(B(O)O)cc1 | 43 | 210 |  |  | 
13 | COc1ccc(B(O)O)cc1 | 11 | 2000 |  |  | 
14 | COc1cccc(B(O)O)c1 | 7 |  |  |  | 
15 | OB(O)c1ccccc1C(F)(F)F | 20 | 68000 |  |  | 
16 | OB(O)c1cc2ccccc2o1 |  | 330 | 100 | 8.4 | 
17 | OB(O)/C=C/c1ccc(-c2ccccc2)cc1 |  | 14 |  |  | 
18 | OB(O)c1ccccc1 [PHENYLBORONIC ACID] |  | 2600 |  |  | inactive
19 | N#Cc1cccc(B(O)O)c1 | 21 | 1600 |  |  | 
20 | COc1ccccc1B(O)O | 11 | 13000 |  |  | 
21 | OB(O)c1ccccc1F | 13 | 710 |  |  | 
